In the library only some 3.8% were active in any assay of this set; here they are far more common.
Kir21 inh = inhibitors of mouse Kir2.1 inward-rectifier potassium channel. hit rate 0.85% among 310,000. B-score at 10 µM. Inward rectifier potassium channel 2 (Mus musculus), P35561. HEK293-Kir2.1, FluxOR thallium flux fluorescence; stronger effect = lower value;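 active means fluorescence ratio B-score at or below minus 3 SD of library scores, with starting-brightness B-score within 2 SD, cut at about -4.2 in these data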;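 further: channel flux triggered by added potassium and thallium sulfate stimulus; B-score of peak minus minimum fluorescence over baseline after thallium stimulus; more negative B-score means stronger Kir2.1 block with less thallium influx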
KCNK9 inh-1 = KCNK9 potassium channel inhibitors, primary screen, HEK293 cells, thallium flux; Potassium channel subfamily K member 9 (Homo sapiens), Q9NPC2; FluxOR thallium flux fluorescence; stronger effect = lower value; B-score at 10 µM; hit rate 1.2% among 310,000; AID 488922, 2010;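 active means ratio B-score over 3 SD below the library mean, with starting fluorescence within 5 SD of its mean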;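 further: negative B-score means less thallium flux so channel inhibition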
KCNQ1 act = potentiators or activators of KCNQ1 channel, primary screen, cell-based, thallium flux, high-throughput | AID 2648, 2010 | Potassium voltage-gated channel subfamily KQT member 1 (Homo sapiens), P51787 | CHO-K1 KCNQ1, thallium flux FluxOR fluorescence; stronger effect = higher value | B-score at 10 µM | hit rate 0.35% among 310,000;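 active means fluorescence ratio B-score, a plate-corrected score, at least three library SD, with initial intensity B-score within 5 SD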
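assay system = KCNQ1-transfected CHO-K1 cells | medium = assay buffer with matched DMSO | probe or stimulus = depolarizing K+/Tl+ stimulus, K2SO4 and Tl2SO4 each 12.5 mM in 5x stock | dosing = single dose | incubation = dye 90 min, compound 20 min, room temperature | detection = kinetic FluxOR fluorescence, 10 s baseline plus 110 s post-stimulus | evaluation = ratio B score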
KCNQ1 inh = inhibitors of human KCNQ1 channel, primary screen, cell-based, thallium flux, high-throughput; Potassium voltage-gated channel subfamily KQT member 1 (Homo sapiens), P51787; AID 2642, 2010; CHO-K1 KCNQ1, FluxOR thallium flux fluorescence; stronger effect = higher value; B-score at 10 µM; hit rate 1.3% among 310,000;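 active means compounds whose thallium flux B-score, printed positive for inhibition, exceeds three library SD while starting fluorescence stays within three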;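 further: channel opened by potassium depolarization with thallium stimulus after 20 min compound exposure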
KCNK3 block = human KCNK3 channel inhibitors, primary screen, CHO cells, FluxOR thallium flux, B-score | Potassium channel subfamily K member 3 (Homo sapiens), O14649 | B-score at 10 µM | FluxOR fluorescence; stronger effect = lower value | hit rate 0.84% among 340,000;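 active means B-score under library mean minus 4 SD, starting fluorescence ratio at most library mean plus 5 SD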;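 further: more negative B-score means stronger inhibition of thallium flux through KCNK3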
Target sequence (O14649 whole entry, looked up): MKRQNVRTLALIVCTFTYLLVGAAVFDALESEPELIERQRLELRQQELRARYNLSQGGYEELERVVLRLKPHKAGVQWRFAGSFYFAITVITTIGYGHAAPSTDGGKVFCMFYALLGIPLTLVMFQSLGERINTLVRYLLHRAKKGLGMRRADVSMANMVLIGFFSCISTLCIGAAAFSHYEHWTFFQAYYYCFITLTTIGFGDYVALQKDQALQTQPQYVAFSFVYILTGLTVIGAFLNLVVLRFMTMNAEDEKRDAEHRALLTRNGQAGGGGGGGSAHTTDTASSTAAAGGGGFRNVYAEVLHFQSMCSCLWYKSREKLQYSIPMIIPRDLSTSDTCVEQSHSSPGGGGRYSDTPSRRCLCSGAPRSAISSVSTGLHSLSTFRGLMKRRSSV
hERG rescue = hERG rescue from dofetilide block, primary screen, cell-based, CHO-hERG, FluxOR thallium flux, dofetilide IC70; Voltage-gated inwardly rectifying potassium channel KCNH2 (Homo sapiens), Q12809; dofetilide IC70 present; activation (rescue from dofetilide block), less the hit threshold, % at 10 µM; hit rate 0.51% among 310,000;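 active means activation above the mean of controls blocked by dofetilide plus 5 SD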;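 further: thallium influx through hERG after potassium depolarization seen as dye fluorescence rise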
hERG inh = hERG channel inhibition, counter-screen for Kir2.1 inhibitor project, cell-based, thallium flux; inhibition, % at 10 µM; AID 2236, 2010; shares compounds with Kir21 inh; hit rate 20% among 320; hERG-expressing cells;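 further: host cells are CHO cells stably expressing hERG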
KCNK9 inh-2 = KCNK9 channel inhibition, selectivity assay for Kir2.1 inhibitor project, cell-based; hit rate 5% among 320; inhibition, % at 10 µM; shares compounds with Kir21 inh; KCNK9-expressing cells, ion flux inhibition
Kir2-1 patch inh = mouse Kir2.1 channel blockers, Kir2.1 inhibitor project, cell-based, secondary, automated electrophysiology; inhibition, % at 25 µM; shares compounds with Kir21 inh; AID 463252, 2010; Kir2.1 cells, automated patch-clamp current inhibition; hit rate 71% among 320
* marks the source's active call; other numbers are inactive results. Unless noted, how the calls were made is not given here.

`CCOC(=O)C1CCN(Cc2c(O)ccc3ccccc23)CC1` gave Kir21 inh -7.6*, KCNK9 inh-1 inactive, KCNQ1 act inactive, KCNQ1 inh inactive, KCNK3 block inactive, hERG rescue -11, hERG inh inactive, KCNK9 inh-2 inactive and Kir2-1 patch inh 4.0%*.
For COc1ccc(CN(C)CC(O)COC(c2ccc(OC)cc2)c2ccc(OC)cc2)cc1 (stereo not given) the results were Kir21 inh -8.7*, KCNK9 inh-1 inactive, KCNQ1 act inactive, KCNQ1 inh inactive, KCNK3 block inactive, hERG rescue -17, hERG inh 75%*, KCNK9 inh-2 inactive and Kir2-1 patch inh inactive.
CCCCOn1c(C)c(C(=O)OCC)c2c3no[n+]([O-])c3ccc21 was read as Kir21 inh 1.2, KCNK9 inh-1 inactive, KCNQ1 act inactive, KCNQ1 inh inactive, KCNK3 block inactive and hERG rescue -1.
`CCCOc1ccc(C(=O)CCC(=O)NNC(=O)Cn2nc(C)cc2C)cc1` gave Kir21 inh 1.2, KCNK9 inh-1 inactive, KCNQ1 act inactive, KCNQ1 inh inactive, KCNK3 block inactive and hERG rescue -10.
For CN(C)C(=O)c1ccccc1Sc1cc(Cl)ccc1Cl the results were Kir21 inh -6.7*, KCNK9 inh-1 inactive, KCNQ1 act inactive, KCNQ1 inh inactive, KCNK3 block inactive, hERG rescue -13, hERG inh inactive, KCNK9 inh-2 inactive and Kir2-1 patch inh 20%*.
C=CCN1C=C/C(=C\C=C(C#N)C#N)c2ccccc21 was read as Kir21 inh 0.33, KCNK9 inh-1 inactive, KCNQ1 act inactive, KCNQ1 inh inactive, KCNK3 block inactive and hERG rescue -8.
For CC1(C)CC(=O)C2=C(C1)NC(SCC(=O)Nc1ccccc1)=C(C#N)C2c1ccco1 (stereo not given) the results were Kir21 inh 1.5, KCNK9 inh-1 inactive, KCNQ1 act inactive, KCNQ1 inh inactive, KCNK3 block inactive and hERG rescue -6.
Screening COc1ccccc1NC(=O)NCC(c1ccco1)N1CCCCC1 (stereo not given) returned Kir21 inh -0.42, KCNK9 inh-1 inactive, KCNQ1 act inactive, KCNQ1 inh inactive, KCNK3 block inactive and hERG rescue -10.
Screening Cc1cccc(Cn2cc(/C=C/[N+](=O)[O-])c3ccccc32)c1 returned Kir21 inh -2.5, KCNK9 inh-1 inactive, KCNQ1 act inactive, KCNQ1 inh inactive, KCNK3 block inactive and hERG rescue -21.
COc1ccc(Oc2c(-c3ccc(O)cc3O)n[nH]c2C)cc1 was read as Kir21 inh -5.7*, KCNK9 inh-1 inactive, KCNQ1 act inactive, KCNQ1 inh inactive, KCNK3 block inactive, hERG rescue -10, hERG inh inactive, KCNK9 inh-2 inactive and Kir2-1 patch inh 0.2%*.
For Cc1ccc(S(=O)(=O)NC(C)c2ccccc2)cc1[N+](=O)[O-] (stereo not given) the results were Kir21 inh -8*, KCNK9 inh-1 inactive, KCNQ1 act inactive, KCNQ1 inh inactive, KCNK3 block inactive, hERG rescue -3, hERG inh inactive, KCNK9 inh-2 inactive and Kir2-1 patch inh 30%*.
For Cc1ccc(NC(=S)N2CCCN(Cc3ccc(F)cc3)C2)c(C)c1 the results were Kir21 inh -3.4, KCNK9 inh-1 inactive, KCNQ1 act inactive, KCNQ1 inh inactive, KCNK3 block inactive and hERG rescue -4.
Screening CSc1nc(-c2ccc(C)cc2)[nH]c1S(=O)(=O)c1ccccc1 returned Kir21 inh -1.6, KCNK9 inh-1 inactive, KCNQ1 act inactive, KCNQ1 inh inactive, KCNK3 block inactive and hERG rescue -5.
`O=C(O)C1CCCC[C@H]1C(=O)Nc1ncc([N+](=O)[O-])s1` (stereo not given in full) gave KCNK3 block inactive.
Screening COc1ccc(Nc2ccnc3ccccc23)cc1 returned Kir21 inh -15*, KCNK9 inh-1 inactive, KCNQ1 act inactive, KCNQ1 inh inactive, KCNK3 block inactive, hERG rescue -10, hERG inh inactive, KCNK9 inh-2 inactive and Kir2-1 patch inh 82%*.
Screening CC(C)C(=O)Nc1cccc(C(=O)Nc2cc([N+](=O)[O-])ccc2F)c1 returned Kir21 inh 0.59, KCNK9 inh-1 inactive, KCNQ1 act inactive, KCNQ1 inh inactive, KCNK3 block inactive and hERG rescue -13.
C[C@H](N)c1nnc(SCc2c(Cl)cccc2Cl)o1 was read as Kir21 inh 0.35, KCNK9 inh-1 inactive, KCNQ1 act inactive, KCNQ1 inh inactive, KCNK3 block inactive and hERG rescue -19.
`Cc1ccc(C)c(OCCCNCc2ccccc2)c1` gave Kir21 inh -9.4*, KCNK9 inh-1 inactive, KCNQ1 act inactive, KCNQ1 inh inactive, KCNK3 block inactive, hERG rescue -9, hERG inh inactive, KCNK9 inh-2 inactive and Kir2-1 patch inh 74%*.
Screening CCN(CC1CCCN(CCc2cccc(F)c2)C1)C(=O)c1ccc(CSC)o1 (stereo not given) returned Kir21 inh -2.4, KCNK9 inh-1 inactive, KCNQ1 act inactive, KCNQ1 inh inactive, KCNK3 block inactive and hERG rescue -13.
For OC(CNCc1ccco1)Cn1c2ccccc2c2ccccc21 (stereo not given) the results were Kir21 inh -11*, KCNK9 inh-1 inactive, KCNQ1 act inactive, KCNQ1 inh inactive, KCNK3 block inactive, hERG rescue -12, hERG inh 61%*, KCNK9 inh-2 inactive and Kir2-1 patch inh 25%*.

Screens: PubChem BioAssay, Johns Hopkins Ion Channel Center
